Active and inactive are the calls of the source.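 Rule for the calls: active = compounds whose fitted caspase activation midpoint falls no more than tenfold above the top tested dose; inconclusive = flat fit with activity between 30 and 70 percent, or failed fit; inactive = the rest.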 Some results are limits rather than exact numbers.

For the experiment, the system named is MEF Flag-A1-IRES-BIM, caspase-Glo luminescence, 3 h. Briefly: Caspase-Glo signal, Flag-A1-IRES-BIM MEF cells – cell-based, alternate construct, luminescence, A1 (Bcl2A1) inhibitor project, dose response (AID 449757). The gist of the method: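 material = Flag-A1-IRES-BIM-primed MEF cells | quantity = 2500 cells/well | buffer or medium = RPMI-1640 growth medium with 10% FBS | doses = 100 nL compound added per well by pin transfer | incubation = 3-h compound at 37 °C, 30-min cooling, 1-h reagent at RT | detection = CaspaseGlo luminescence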
Usually AC50 stands for the midpoint of the concentration-response curve, whichever way the signal moves. As for `COc1ccc(Oc2cc(NC(=O)c3nn(C)cc3[N+](=O)[O-])cc([N+](=O)[O-])c2)cc1`, the AC50 is 21.3 µM.

In the case of `N#Cc1c(C(F)(F)F)cc(-c2ccccc2)nc1SCC(=O)Nc1sc2c(c1C#N)CCC2`, the AC50 was > 35 µM (inactive).

As to `O=C(Nc1ccc2oc(-c3cccc(F)c3)nc2c1)c1ccccc1F`, the AC50 was > 35 µM (inactive).

With `CCOC(=O)Cc1csc(/N=C/c2c(O)n(-c3ccc(C)c(C)c3)c(=O)c3ccccc23)n1`, the AC50 was 15.9 µM.

For the compound `Cc1ccc(C)c(NC(=S)NC(NC(=O)Cc2cccc3ccccc23)C(Cl)(Cl)Cl)c1` (stereo not drawn), the AC50 is 13.2 µM.

As to `CCCCC1CCC(C(=O)N(CC(C)C)c2c(N)n(Cc3ccccc3)c(=O)[nH]c2=O)CC1` (stereo not drawn), the AC50 was 8.13 µM.

Regarding `N#Cc1cccnc1N1CCN(C(=O)c2cccc3c2C(=O)c2ccc(-c4ccc(Cl)c(C(F)(F)F)c4)cc2S3(=O)=O)CC1`, the AC50 is > 35 µM (inactive).

In the case of `COc1ccccc1C(=O)Nc1ccnn1C1CCN(Cc2cn(C)c3ccccc23)CC1`, the AC50 was > 35 µM (inactive).

Turning to `CC1CC(C)CN(C(=O)c2ccc(-c3ccc([N+](=O)[O-])cc3)o2)C1` (stereo not drawn), the AC50 is > 35 µM (inactive).

Turning to `Oc1[nH]c2ccc(Br)cc2c1N=NC(=S)Nc1ccc(F)cc1`, the AC50 was > 35 µM (inactive).

For `C#CC(=O)N(c1cc(OC)ccc1OC)C(C(=O)NC1CCCC1)c1cccs1` (stereo not drawn), the AC50 is > 35 µM (inactive).

As to `Nc1nc(F)nc2c1ncn2[C@@H]1O[C@H](CO)[C@@H](O)[C@H]1O`, the AC50 was > 35 µM (inactive).

Consider `COc1cc(C(=O)Nc2cc3c(cc2N2CCCCC2)n(C)c(=O)n3C)cc(OC)c1OC`, for which the AC50 was > 35 µM (inactive).

Regarding `CCOc1cc(/C=C2/C(=N)N3C=CSC3=NC2=O)ccc1OCCCOc1ccccc1C`, the AC50 was 35.4 µM.

With `CCOc1ccc(OCC(=O)N(CCC2=CCCCC2)c2c(N)n(Cc3ccccc3)c(=O)[nH]c2=O)cc1`, the AC50 was 20.9 µM.

As for `CC(C)CCN(C(=O)Cc1ccc(Cl)c(Cl)c1)c1c(N)n(Cc2ccccc2)c(=O)[nH]c1=O`, the AC50 is 16.9 µM.

For the compound `CC(C)(C)C1CCc2onc(C(=O)Nc3cccc(O)c3)c2C1` (stereo not drawn), the AC50 was > 35 µM (inactive).

For `Cc1occc1-c1nnc(SCC(=O)NCCc2ccccc2)n1Cc1ccccc1`, the AC50 was > 35 µM (inactive).

As to `COc1cc(/C=C/[N+](=O)[O-])ccc1OC(=O)c1cccnc1`, the AC50 was 9.63 µM.

`Cc1ccc2nc(N(CCCN(C)C)C(=O)c3ccc(S(=O)(=O)N4CCc5ccccc5C4)cc3)sc2c1`: the AC50 was > 35 µM (inactive).

As to `CC(=O)Nc1ccc(NC(=O)C(C)OC(=O)/C=C/c2cn(-c3ccccc3)nc2-c2cccnc2)cc1` (stereo not drawn), the AC50 is 27.5 µM.

Turning to `CCc1nnc(NC(=O)CSc2nc(-c3ccccc3)cc(-c3ccc(F)cc3)c2C#N)s1`, the AC50 is 33.1 µM.

Take `Cc1ccc(C(=O)/C=C/C(=O)c2ccc(C)cc2)cc1`: the half-maximal activity concentration (AC50) was 5.64 µM.

As to `COc1ccc(S(=O)(=O)N2CC(O)CC2C(=O)OCC(=O)Nc2ccc(Cl)cn2)cc1` (stereo not drawn), the AC50 was > 35 µM (inactive).

With `Cc1ccc(S(=O)(=O)c2nnn3c2nc(Nc2cccc(C)c2)c2ccccc23)cc1`, the AC50 is > 35 µM (inactive).

With `CCOc1ccc(-n2c(SCC(=O)Nc3ccc(Br)cc3)nc3n[nH]c(C)c3c2=N)cc1`, the AC50 is 31 µM.

For `COc1ccccc1-c1cc(C(F)(F)F)nc(S(=O)(=O)CCCC(=O)N2CCOCC2)n1`, the half-maximal activity concentration (AC50) was 8.31 µM.

Turning to `CC(C)(C)c1ccc(C(=O)Nc2ccc(O)c3c(=O)cc(-c4cccc(Cl)c4)oc23)cc1`, the AC50 is > 35 µM (inactive).

As to `C=C1CCc2c([nH]c3ccc(OCC(C)C)cc23)C1=O`, the AC50 was 8.5 µM.

For `O=C(COc1ccccc1[N+](=O)[O-])Nc1ccc(NC(=O)c2cc3ccccc3o2)cc1`, the half-maximal activity concentration (AC50) is 28.7 µM.

As to `COc1cccc(C(=O)C(C#N)=C(SC)SC)c1`, the AC50 was > 35 µM (inactive).

`O=[N+]([O-])/C=C/c1ccc2c(ccn2Cc2ccccc2)c1`: the AC50 was 13.4 µM.

On to `COc1cc(NC(=O)c2cccs2)ccc1NC(=O)c1cc2ccccc2o1`, for which the AC50 is > 35 µM (inactive).

As to `Cc1cccc(Nc2nc(N)c([N+](=O)[O-])c(N3CCCC(C)C3)n2)c1` (stereo not drawn), the AC50 was > 35 µM (inactive).

On to `Cn1cc([N+](=O)[O-])c(C(=O)Nc2cc(Oc3ccccc3)cc([N+](=O)[O-])c2)n1`, for which the AC50 was 19.5 µM.

`CC(C)(C)[C@H](N)C(=O)N[C@H]1CCC2C3CC=C4C[C@@H](O)CC[C@]4(C)C3CC[C@@]21C` (stereo partly drawn): the AC50 was > 35 µM (inactive).

With `Cc1ccc(C2(c3ccc(C)cc3)CC2C(=O)Nc2ccc([N+](=O)[O-])cc2O)cc1` (stereo not drawn), the AC50 is > 35 µM (inactive).

`COc1cc2c(-c3ccccc3)c(C)oc2cc1/C=N/NC(N)=S`: the AC50 was > 35 µM (inactive).

For `CC(=O)Nc1ccc(NC(=O)C(=O)NCC(c2ccco2)N2CCc3ccccc32)cc1` (stereo not drawn), the half-maximal activity concentration (AC50) was 28.9 µM.

In the case of `Cc1ccc(S(=O)(=O)N(C)Cc2ccc(C(=O)N/N=C/c3ccc(OC(F)F)cc3)cc2)cc1`, the AC50 was > 35 µM (inactive).

For the compound `CC[C@H]1CN2CCc3cc(OC)c(OC)cc3[C@@H]2C[C@@H]1C[C@H]1NCCc2cc(OC)c(OC)cc21`, the AC50 is > 35 µM (inactive).

As to `CC(=O)OC(C)(C)/C=C/C(=O)C(C)(O)C1[C@H](O)C[C@@]2(C)C3CC=C4C(CC[C@@H](O)C4(C)C)[C@]3(CO)C(=O)C[C@]12C` (stereo partly drawn), the AC50 is > 35 µM (inactive).

As to `CCOC(=O)/C(=C\c1cccnc1)C(=O)c1cc(C(C)=O)c(Nc2ccccc2)s1`, the AC50 was 4.1 µM.

For `C=CC(=O)Nc1ccc(CN2C(=O)N(c3c(Cl)c(OC)cc(OC)c3Cl)Cc3cnc(NCCCCN(CC)CC)nc32)cc1`, the AC50 was > 35 µM (inactive).

For the compound `COC(=O)CSc1nc(N)c2c3c(sc2n1)C(c1ccccc1)SC(c1ccccc1)C3` (stereo not drawn), the AC50 was > 35 µM (inactive).

On to `Cc1ccc(NC(=O)CSc2nc3nc(C)c(Br)cc3[nH]2)cc1F`, for which the AC50 was > 35 µM (inactive).

For the compound `COc1cc(SC#N)ccc1N=Cc1c(C)[nH]n(-c2ccc(C)cc2)c1=O`, the concentration at half-maximal activity (AC50) was 25.3 µM.

`CC(=O)Nc1ncnc2c1c(-c1ccc(Cl)cc1)nn2C(C)(C)C`: the AC50 was > 35 µM (inactive).

`COc1ccc(C=C2C=C(C(C)(C)C)C(=O)C(C(C)(C)C)=C2)cc1OC`: the AC50 is 3.49 µM.

For `COc1ccccc1CCNC(C)CCc1ccc(O)cc1` (stereo not drawn), the AC50 was > 35 µM (inactive).

Turning to `COc1ccc(-c2nc(NC(=O)c3n[nH]c(=O)c4ccccc34)sc2C)cc1`, the AC50 is > 35 µM (inactive).

Regarding `COc1cc(CN2CCN(c3cc(C)ccc3C)CC2)ccc1O`, the AC50 was > 35 µM (inactive).

On to `O=C(Nc1ccc2oc(-c3ccccc3)nc2c1)c1ccccc1F`, for which the AC50 was > 35 µM (inactive).

Source of the values: PubChem BioAssay AID449757 (Broad Institute, 2010).
